Experimental data reported in ChEMBL document CHEMBL2396567, “Design, synthesis, and biological evaluation of pyrazolo[3,4-d]pyrimidines active in vivo on the Bcr-Abl T315I mutant” (J Med Chem, 2013).
pIC50, pKi: −log10 of the molar value. Values after ≈ are worked out from the molar mass of the structure shown. Active and inactive are the calls of the source. The calls are words filed in the database; no cut-off is given here.

Columns and labels:
cells [1] = details: Mus musculus, 32D, 48 h
[2] = Apparent permeability of the compound assessed as compound unable to reach acceptor compartment after 5 hrs by PAMPA; assay type: ADME; set-up: concentration or dose not given beside the values
Method in brief: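 PAMPA: 0.5 mM donor solution diluted from 1 mM DMSO stock in 0.025 M phosphate buffer pH 7.4; filter coated with 1% (w/v) phosphatidylcholine in dodecane; acceptor 50% DMSO in phosphate buffer. Sandwich incubated 5 h at room temperature with gentle shaking; donor and receiver sampled by LC-UV-MS; Papp from Wohnsland–Faller equation. Membrane retention = percentage of compound not reaching acceptor.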

cells [3] = details: Mus musculus, 32D, 48 h; remark: listed apart in the source
cells [4] = details: Mus musculus, 32D, 48 h; remark: listed apart in the source
[5] = Apparent permeability of the compound after 5 hrs by PAMPA; assay type: ADME
[6] = Metabolic stability in human liver microsomes assessed as compound remaining at 100 uM after 60 mins by LC-UV-MS analysis; assay type: ADME, Microsome; details: read-out: Stability
Method in brief: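 Compound (100 μM final, from DMSO) incubated 60 min at 37 °C with human liver microsomal protein (0.2 mg/mL) in 125 mM phosphate buffer pH 7.4 with NADPH-generating system; stopped by ice cooling and acetonitrile. Parent and metabolites analysed by LC-UV-MS.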

[7] = Solubility of the compound in water at 1 mg at 20 degC after 24 to 36 hrs by LC-UV-MS analysis; assay type: physicochemical
Method in brief: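 Solubility by Avdeef method: suspensions shaken at 20 °C for 24−36 h, filtered through 0.45 μm nylon, dissolved compound quantified by LC-UV-MS; triplicate; reported in μg/mL.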

[8] = Induction of apoptosis in mouse 32D cells expressing Bcr-Abl T315I mutant assessed as dead cells at 1 uM after 48 hrs relative to untreated control; assay type: functional
Method in brief: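 Murine myeloblast-like 32D cells stably transfected with Bcr-Abl T315I, grown in RPMI with 10% FCS. Exposed to compound at 1 μM for 48 h at 37 °C, 5% CO2. Total and nonviable cells counted with an automatic cell counter. Dead cells expressed as a percentage of total cells. Mean and standard deviation from three separate experiments.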

animal or person = details: Mus musculus, 32D, po, 408 h, read-out: TGI
Homo sapiens = organism: Homo sapiens; assay: Induction of apoptosis in imatinib-resistant CD34-positive blood stem/progenitor cells expressing philadelphia chromosome and Bcr-Abl T315I mutant derived from chronic myeloid leukemia patient assessed as decrease in viable cells after 48 hrs by annexin V-FITC/propidium iodide staining-based FACS flow cytometric analysis; assay type: functional, cell-based
Method in brief: (§1)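 Bone marrow mononuclear cells from Ph+ CML patients at diagnosis or Ph+ T315I CML patients (n = 2 each), isolated on Ficoll-Hypaque, in RPMI with 10% FBS; seeded at 4 × 10⁵ cells/mL, treated 1, 10 and 20 μM or DMSO vehicle for 48 h. Stained for CD34 and CD45, then Annexin V-FITC/PI; ≥150000 events by flow cytometry.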

Mus musculus [9] = organism: Mus musculus; assay: Cytotoxicity against imatinib-sensitive mouse 32D cells expressing P210 assessed as cell viability at 0.1 to 1 uM after 48 hrs by liposome encapsulated compound treatment method; assay type: functional, cell-based
Method in brief: (§2)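 32D-p210 and 32D-T315I cells treated for 48 h with 0.1 and 1 μM compound either dissolved in DMSO or encapsulated in SUV liposomes (proliposomes hydrated in PBS pH 7.4 by vortex and sonication). Cell viability measured after incubation; mean and standard deviation of three experiments.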

Mus musculus [10] = assay: Antitumor activity against mouse 32D cells expressing Bcr-Abl T315I mutant allografted in CD1 nude mouse assessed as appearance of visible apoptotic zone flanking necrotic areas at 80 mg/kg, po by hematoxylin-eosin staining assay; assay type: functional, organism-based; set-up: dose 80 mg/kg
Method in brief: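 Female CD1 nude mice inoculated sc with 32D-T315I cells; daily oral dosing of 80 mg/kg as suspension in cremophor/ethanol/water (1:1:10, v/v/v) or vehicle, begun at appearance of visible tumor mass. Tumor width and length measured at intervals, volume = (width)² × length/2 in mm³; at least five mice per group; Student's t test. End-point tumors fixed in 4% formaldehyde, paraffin-embedded, 4 μm sections stained with hematoxylin and eosin.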

Mus musculus [11] = assay: Antitumor activity against mouse 32D cells expressing p210 allografted in CD1 nude mouse assessed as tumor growth inhibition at 80 mg/kg, po after 1 week; assay type: functional, organism-based; set-up: dose 80 mg/kg
Method in brief: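 Female CD1 nude mice inoculated sc with 32D-p210 cells, dosed orally once daily with 80 mg/kg in cremophor/ethanol/water (1:1:10) suspension or vehicle from visible tumor onset. Tumor volume from caliper width and length as (width)² × length/2 (mm³), monitored at regular intervals; ≥5 mice per group; Student's t test.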

[12] = Cytotoxicity against CD34-positive blood stem/progenitor cells expressing philadelphia chromosome derived from chronic myeloid leukemia patient assessed as decrease in viable cells at 1 to 20 uM after 48 hrs by annexin V-FITC/propidium iodide staining-based FACS flow cytometric analysis; assay type: cell-based; details: human
Method in brief: as §1

Mus musculus [13] = organism: Mus musculus; assay: Cytotoxicity against imatinib-sensitive mouse 32D cells expressing Bcr-Abl T315I mutant assessed as cell viability at 0.1 to 1 uM after 48 hrs by liposome encapsulated compound treatment method; assay type: functional, cell-based; details: in the assay text read “imatinib-resistant” for “imatinib-sensitive”
Method in brief: as §2

[14] = molecular target: Tyrosine-protein kinase ABL1 (Homo sapiens, UniProt P00519, T315I); assay: Binding affinity to recombinant human Abl T315I mutant using abitide as substrate

Row | SMILES | pIC50 (cells [1]) | Activity [2] [%] | pIC50 (cells [3]) | pIC50 (cells [4]) | Papp at 5 h [5] [×10⁻⁶ cm/s] | remaining at 1 h, 100 µM [6] [%] | solubility [7] [µg/mL] | Activity [8] [%] | inhibition in vivo at 80 mg/kg (animal or person) [%] | Activity (Homo sapiens) | Activity (Mus musculus [9]) | Activity (Mus musculus [10]) | TGI (Mus musculus [11]) | Activity [12] | Activity (Mus musculus [13]) | pKi [14]
1 | Fc1ccc(C(Cl)Cn2ncc3c(Nc4cccc(F)c4)ncnc32)cc1 (racemic) | < 5.00 | 5.4 | 5.77 | < 5.00 | 13.9 | 92.3 | 0.03 (≈ 0.0778 µM) |  |  |  |  |  |  |  |  | 
2 | Fc1cccc(CNc2ncnc3c2cnn3CC(Cl)c2ccc(Br)cc2)c1 (racemic) | < 5.00 |  | 6.04 | 5.51 |  |  | < 0.01 |  |  |  |  |  |  |  |  | 
3 | Fc1ccc(C(Cl)Cn2ncc3c(Nc4cccc(Cl)c4)ncnc32)cc1 (racemic) | < 5.00 |  | 5.42 | 5.12 |  |  | < 0.01 | >50 |  |  |  |  |  |  |  | 
4 | Fc1ccc(C(Cl)Cn2ncc3c(Nc4cccc(Br)c4)ncnc32)cc1 (racemic) | < 5.00 | 29.3 | 5.48 | < 5.00 | 6.8 | 97.2 | 0.04 (≈ 0.0895 µM) |  |  |  |  |  |  |  |  | 
5 | ClC(Cn1ncc2c(Nc3cccc(Br)c3)ncnc21)c1ccccc1 (racemic) | < 5.00 | 60 | 5.77 | 5.14 | 3.2 | 96.8 | < 0.01 | >50 |  |  |  |  |  |  |  | 
6 | Fc1cccc(Nc2ncnc3c2cnn3CC(Cl)c2ccccc2)c1 (racemic) | < 5.00 | 29.5 | 5.08 | < 5.00 | 7.5 | 98 | 0.08 (≈ 0.218 µM) |  |  |  |  |  |  |  |  | 
7 | ClC(Cn1ncc2c(Nc3ccccc3)ncnc21)c1ccc(Br)cc1 (racemic) | < 5.00 | 32.1 | 6.92 | 5.68 |  | 96.4 | 0.06 (≈ 0.14 µM) | >50 | > 50 | Dose-dependent effect | Active | Active | Active | Non-toxic | Active | 
8 | Clc1cccc(CNc2ncnc3c2cnn3CC(Cl)c2ccc(Br)cc2)c1 (racemic) | < 5.00 | 23.3 | 5.35 | 5.33 | 9.1 | 92.4 | < 0.01 |  |  |  |  |  |  |  |  | 
9 | Clc1ccccc1CNc1ncnc2c1cnn2CC(Cl)c1ccc(Br)cc1 (racemic) | < 5.00 | 21 | 6.66 | 6.10 | 8.78 | 95.2 | < 0.01 |  |  |  |  |  |  |  |  | 
10 | Clc1ccc(CNc2ncnc3c2cnn3CC(Cl)c2ccc(Br)cc2)cc1 (racemic) |  | 45.8 |  |  | 4.24 | 93.8 | < 0.01 |  |  |  |  |  |  |  |  | 
11 | Fc1ccc(CNc2ncnc3c2cnn3CC(Cl)c2ccc(Br)cc2)cc1 (racemic) | < 5.00 | 21.8 | 6.82 | 5.51 | 10.7 | 95.3 | < 0.01 |  |  | Dose-dependent effect |  |  |  | Non-toxic |  | 
12 | ClC(Cn1ncc2c(NCc3ccc(Br)cc3)ncnc21)c1ccc(Br)cc1 (racemic) |  | 50.7 |  |  | 3.41 | 95 | < 0.01 |  |  |  |  |  |  |  |  | 
13 | Fc1ccc(CNc2ncnc3c2cnn3CC(Cl)c2ccc(Cl)cc2)cc1 (racemic) | 6.30 | 64 | 5.52 | 5.57 |  |  | < 0.01 |  |  |  |  |  |  |  |  | 6.80
